The record followed here is ChEMBL document CHEMBL4014335, “Activation of Phenyl 4-(2-Oxo-3-alkylimidazolidin-1-yl)benzenesulfonates Prodrugs by CYP1A1 as New Antimitotics Targeting Breast Cancer Cells” (J Med Chem, 2017).

Each structure is given as a SMILES string. Some results are limits rather than exact numbers.

Test [1] has as its system HT-29. Kind of test: Antiproliferative activity against human HT-29 cells after 48 hrs by SRB assay. Type of test: functional, cell-based. Particulars: HT-29, 48 h. In a few lines:
(§1)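 SRB assay run as in the NCI screen with slight modifications. Seeding: HT-29 5.0 x 10^3, M21 3.5 x 10^3, MCF7 7.5 x 10^3 cells; cells preincubated 24 h. Drug in DMSO added at 0.75 to 1.0 x 10^5 nM for 48 h. TCA fixation, sulforhodamine B staining, absorbance 530-565 nm. At least two experiments in triplicate; runs accepted only when relative SD < 10%.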
For orientation: Sulforhodamine B stains cellular protein and so reports cell mass.

In test [2] the test system is MCF7. Kind of test: Antiproliferative activity against human MCF7 cells after 48 hrs by SRB assay. The class given is functional, cell-based. Particulars: MCF7, 48 h. In a few lines:
as §1

Test [3] is described as follows: Selectivity ratio of IC50 for human HT-29 cells to IC50 for human MCF7 cells. The class given is functional. In a few lines: (§2)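 Ratio is IC50 in reference line over IC50 in sensitive line. […] Cells in DMEM with 5% calf serum at 37 °C. At least two experiments, triplicate cultures; assay accepted when relative SD < 10%.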
Test [4] can be described thus: Selectivity ratio of IC50 for human M21 cells to IC50 for human MCF7 cells. Type of test: functional. A digest of the protocol: as §2
For test [5], the system named is M21. Kind of test: Antiproliferative activity against human M21 cells after 48 hrs by SRB assay. The class given is functional, cell-based. Particulars: M21, 48 h. In a few lines:
as §1

`CCCN1CCN(c2ccc(S(=O)(=O)Oc3cccc(OC)c3)cc2)C1=O`: the IC50 came to 25 µM in test [1], 6300 nM in test [2] and 10 µM in test [5]. Besides, the entries for the “Ratio IC50” value in test [3] and in test [4] were 4 and 1.6, respectively.

As for `CCCCN1CCN(c2ccc(S(=O)(=O)Oc3cccc(OC)c3)cc2)C1=O`, the concentration for half-maximal inhibition (IC50) amounted to 13 µM in test [1], 490 nM in test [2] and 30 µM in test [5]. Moreover, the results for the “Ratio IC50” value in test [3] and in test [4] were 27 and 61, respectively.

Consider `CCCCN1CCN(c2ccc(S(=O)(=O)Oc3ccc(OC)cc3)cc2)C1=O`, for which the values for the IC50 in test [1], in test [2] and in test [5] were 35 µM, 2500 nM and greater than 100 µM, respectively. Also, the “Ratio IC50” value is 14 in test [3] and greater than 39 in test [4].

For `CCN1CCN(c2ccc(S(=O)(=O)Oc3cccc(I)c3)cc2)C1=O`, the IC50 in test [1] was 3.1 µM; in test [2], 1900 nM; in test [5], 2.2 µM. Besides, the “Ratio IC50” value in test [3] came to 1.7; in test [4], 1.2.

As for `CCCN1CCN(c2ccc(S(=O)(=O)Oc3ccccc3CC)cc2)C1=O`, the concentration for half-maximal inhibition (IC50) in test [1] is greater than 100 µM; in test [2], 2300 nM; in test [5], greater than 50 µM. The “Ratio IC50” value in test [3] is given as greater than 43; in test [4], greater than 22.

Regarding `CN1CCN(c2ccc(S(=O)(=O)Oc3cccc(Cl)c3)cc2)C1=O`, the IC50 worked out at 2.1 µM in test [1], 2200 nM in test [2] and 1.6 µM in test [5]. For the same compound, the “Ratio IC50” value in test [3] turned out to be 0.9; in test [4] it was 0.7.

`CCCN1CCN(c2ccc(S(=O)(=O)Oc3cccc([N+](=O)[O-])c3)cc2)C1=O`: the IC50 was greater than 100 µM in test [1], 19000 nM in test [2] and 38 µM in test [5]. In addition, the figures for the “Ratio IC50” value in test [3] and in test [4] were greater than 5.3 and 2, respectively.

`CCN1CCN(c2ccc(S(=O)(=O)Oc3cc(OC)c(OC)c(OC)c3)cc2)C1=O`: the half-maximal inhibitory concentration (IC50) in test [1] worked out at 0.64 µM; in test [2], 700 nM; in test [5], 0.87 µM. Moreover, the “Ratio IC50” value in test [3] was determined as 0.9; in test [4] it was 1.2.

Take `CCCCN1CCN(c2ccc(S(=O)(=O)Oc3ccccc3)cc2)C1=O`: the 50% inhibitory concentration (IC50) was greater than 100 µM in test [1], 8800 nM in test [2] and greater than 100 µM in test [5]. For the same compound, the “Ratio IC50” value in test [3] and in test [4] was greater than 11 each time.

For `CCN1CCN(c2ccc(S(=O)(=O)Oc3cccc(OC)c3)cc2)C1=O`, the concentration for half-maximal inhibition (IC50) was 22 µM in test [1], 14000 nM in test [2] and 7 µM in test [5]. The “Ratio IC50” value in test [3] was found to be 1.6; in test [4], 0.5.

`CCCCN1CCN(c2ccc(S(=O)(=O)Oc3cccc(Br)c3)cc2)C1=O`: the concentration for half-maximal inhibition (IC50) was 16 µM in test [1], 85 nM in test [2] and 35 µM in test [5]. In addition, the “Ratio IC50” value in test [3] was determined as 190; in test [4], 410.

As for `CCCCN1CCN(c2ccc(S(=O)(=O)Oc3cc(F)cc(F)c3)cc2)C1=O`, the IC50 was greater than 100 µM in test [1], 400 nM in test [2] and greater than 100 µM in test [5]. For the same compound, the “Ratio IC50” value in test [3] and in test [4] was greater than 250 throughout.

With `COc1ccccc1OS(=O)(=O)c1ccc(N2CCN(C)C2=O)cc1`, the concentration for half-maximal inhibition (IC50) came to 26 µM in test [1], 26000 nM in test [2] and 21 µM in test [5]. The “Ratio IC50” value was 1 in test [3] and 0.8 in test [4].

As for `COc1ccc(OS(=O)(=O)c2ccc(N3CCN(C)C3=O)cc2)cc1`, the IC50 was greater than 100 µM in test [1], 95000 nM in test [2] and greater than 100 µM in test [5]. Also, the “Ratio IC50” value in test [3] and in test [4] was greater than 1.1 in each case.

For the compound `Cc1ccccc1OS(=O)(=O)c1ccc(N2CCN(C)C2=O)cc1`, the values for the IC50 in test [1], in test [2] and in test [5] were 4.8 µM, 5600 nM and 2.9 µM, respectively. Moreover, the “Ratio IC50” value in test [3] amounted to 0.9; in test [4], 0.5.

For orientation: IC50 means the midpoint of a concentration-inhibition curve. Read a low IC50 as greater potency in that assay.
